From ChEMBL document CHEMBL5357047, “The development of thymol-isatin hybrids as broad-spectrum antibacterial agents with potent anti-MRSA activity” (RSC Med Chem, 2024)
In brackets after ≈: the same amount, converted by molar mass.

Experiments:
[1] = molecular target: T1, 4,4'-diapophytoene synthase (Staphylococcus aureus, UniProt A9JQL9); experiment: Inhibition of Staphylococcus aureus CrtM
T1 sequence (A9JQL9 whole entry): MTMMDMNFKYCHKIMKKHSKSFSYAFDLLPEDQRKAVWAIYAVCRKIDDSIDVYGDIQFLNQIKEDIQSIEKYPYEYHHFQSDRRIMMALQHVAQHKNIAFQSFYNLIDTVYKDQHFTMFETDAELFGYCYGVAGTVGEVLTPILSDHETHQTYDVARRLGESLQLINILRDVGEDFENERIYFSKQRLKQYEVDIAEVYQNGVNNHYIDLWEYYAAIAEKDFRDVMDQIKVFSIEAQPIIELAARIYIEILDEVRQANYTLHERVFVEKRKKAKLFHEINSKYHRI

[2] = Cytotoxicity against mouse L929 cells assessed as reduction in cell viability measured after 72 hrs by MTT assay; format: toxicity, cell-based
How it was run: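 L929 cells (ATCC) grown in DMEM with 10% FBS and penicillin/streptomycin at 37 °C, 5% CO2; seeded at 5 × 10^3 cells per well and exposed to serial dilutions for 72 h, paclitaxel as positive control. MTT (5 mg mL−1), formazan dissolved in DMSO, absorbance at 490 nm; viability relative to control after blank subtraction; IC50 in μM.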

[3] = test system: Staphylococcus aureus; experiment: Antibacterial activity against Methicillin-resistant Staphylococcus aureus ATCC 33591 assessed as inhibition of bacterial growth measured after 48 hrs by broth microdilution method; format: functional
[4] = test system: Staphylococcus aureus; experiment: Antibacterial activity against Staphylococcus aureus MTCC 740 assessed as inhibition of bacterial growth at 50 uM measured after 48 hrs by agar well diffusion method; format: functional; details: read-out: IZ
[5] = test system: Staphylococcus aureus; experiment: Antibacterial activity against clinically isolated Staphylococcus aureus RBRJ010 assessed as inhibition of bacterial growth measured after 48 hrs by broth microdilution method; format: functional
[6] = test system: Escherichia coli; experiment: Antibacterial activity against Escherichia coli MTCC 119 assessed as inhibition of bacterial growth at 50 uM measured after 48 hrs by agar well diffusion method; format: functional; details: read-out: IZ
[7] = test system: Acinetobacter baumannii; experiment: Antibacterial activity against clinically isolated Acinetobacter baumannii RBRJ027 assessed as inhibition of bacterial growth at 50 uM measured after 48 hrs by agar well diffusion method; format: functional; details: read-out: IZ
[8] = test system: Enterococcus faecalis; experiment: Antibacterial activity against Enterococcus faecalis MTCC 439 assessed as inhibition of bacterial growth at 50 uM measured after 48 hrs by agar well diffusion method; format: functional; details: read-out: IZ
[9] = test system: Enterobacter cloacae; experiment: Antibacterial activity against clinically isolated Enterobacter cloacae RBRJ017 assessed as inhibition of bacterial growth at 50 uM measured after 48 hrs by agar well diffusion method; format: functional; details: read-out: IZ
[10] = Selectivity index, ratio of IC50 for cytotoxicity against mouse L929 cells to MIC for antibacterial activity against clinically isolated Methicillin-resistant Staphylococcus aureus; format: toxicity, cell-based; details: read-out: Selectivity Index
[11] = test system: Staphylococcus aureus; experiment: Bactericidal activity against clinically isolated Staphylococcus aureus RBRJ010 assessed as inhibition of bacterial growth measured after 48 hrs by agar plate method; format: functional
How it was run: (§1)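 MBC: 10 μL from wells showing no INT colour change after broth microdilution subcultured on drug-free Mueller Hinton agar, 48 h at 37 °C aerobically; lowest concentration with no visible growth taken as MBC (μM). Triplicate.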

[12] = test system: Staphylococcus aureus; experiment: Bactericidal activity against Staphylococcus aureus MTCC 740 assessed as inhibition of bacterial growth measured after 48 hrs by agar plate method; format: functional
How it was run: (§2)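 MBC: aliquots from microdilution wells without colour change subcultured on drug-free Mueller Hinton agar, 48 h at 37 °C aerobically. MBC is the lowest concentration with no visible growth. Triplicate.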

[13] = test system: Klebsiella pneumoniae; experiment: Antibacterial activity against Klebsiella pneumoniae MTCC 109 assessed as inhibition of bacterial growth at 50 uM measured after 48 hrs by agar well diffusion method; format: functional; details: read-out: IZ
[14] = test system: Enterococcus faecalis; experiment: Antibacterial activity against clinically isolated Enterococcus faecalis RBRJ015 assessed as inhibition of bacterial growth at 50 uM measured after 48 hrs by agar well diffusion method; format: functional; details: read-out: IZ
[15] = test system: Staphylococcus aureus; experiment: Antibacterial activity against Staphylococcus aureus MTCC 740 assessed as inhibition of bacterial growth measured after 48 hrs by broth microdilution method; format: functional
[16] = test system: Klebsiella pneumoniae; experiment: Antibacterial activity against clinically isolated Klebsiella pneumoniae RBRJ019 assessed as inhibition of bacterial growth at 50 uM measured after 48 hrs by agar well diffusion method; format: functional; details: read-out: IZ
[17] = test system: Staphylococcus aureus; experiment: Antibacterial activity against clinically isolated Methicillin-resistant Staphylococcus aureus assessed as inhibition of bacterial growth at 50 uM measured after 48 hrs by agar well diffusion method; format: functional; details: read-out: IZ
[18] = test system: Staphylococcus aureus; experiment: Antibacterial activity against Methicillin-resistant Staphylococcus aureus ATCC 33591 assessed as inhibition of bacterial growth at 50 uM measured after 48 hrs by agar well diffusion method; format: functional; details: read-out: IZ
How it was run: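 Agar well diffusion on Mueller Hinton agar seeded with bacteria at 0.5 McFarland. […] Incubated 48 h at 37 °C aerobically; zone of inhibition diameter (mm) measured. Triplicate.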

[19] = test system: Pseudomonas aeruginosa; experiment: Antibacterial activity against Pseudomonas aeruginosa MTCC 424 assessed as inhibition of bacterial growth at 50 uM measured after 48 hrs by agar well diffusion method; format: functional; details: read-out: IZ
[20] = test system: Klebsiella pneumoniae; experiment: Antibacterial activity against clinically isolated Klebsiella pneumoniae RBRJ024 assessed as inhibition of bacterial growth at 50 uM measured after 48 hrs by agar well diffusion method; format: functional; details: read-out: IZ
[21] = test system: Staphylococcus aureus; experiment: Antibacterial activity against clinically isolated Staphylococcus aureus RBRJ010 assessed as inhibition of bacterial growth at 50 uM measured after 48 hrs by agar well diffusion method; format: functional; details: read-out: IZ
[22] = test system: Staphylococcus aureus; experiment: Bactericidal activity against Methicillin-resistant Staphylococcus aureus ATCC 33591 assessed as inhibition of bacterial growth measured after 48 hrs by agar plate method; format: functional; how it was run: as §2
[23] = test system: Escherichia coli; experiment: Antibacterial activity against clinically isolated Escherichia coli RBRJ013 assessed as inhibition of bacterial growth at 50 uM measured after 48 hrs by agar well diffusion method; format: functional; details: read-out: IZ
[24] = test system: Escherichia coli; experiment: Antibacterial activity against clinically isolated Escherichia coli RBRJ005 assessed as inhibition of bacterial growth at 50 uM measured after 48 hrs by agar well diffusion method; format: functional; details: read-out: IZ
[25] = test system: Staphylococcus aureus; experiment: Bactericidal activity against clinically isolated Methicillin-resistant Staphylococcus aureus assessed as inhibition of bacterial growth measured after 48 hrs by agar plate method; format: functional
[26] = test system: Staphylococcus epidermidis; experiment: Antibacterial activity against Staphylococcus epidermidis MTCC 435 assessed as inhibition of bacterial growth at 50 uM measured after 48 hrs by agar well diffusion method; format: functional; details: read-out: IZ
[27] = test system: Staphylococcus aureus; experiment: Antibacterial activity against clinically isolated Methicillin-resistant Staphylococcus aureus assessed as inhibition of bacterial growth measured after 48 hrs by broth microdilution method; format: functional
[28] = test system: Staphylococcus epidermidis; experiment: Antibacterial activity against Staphylococcus epidermidis MTCC 435 assessed as inhibition of bacterial growth measured after 48 hrs by broth microdilution method; format: functional
[29] = test system: Staphylococcus epidermidis; experiment: Bactericidal activity against Staphylococcus epidermidis MTCC 435 assessed as inhibition of bacterial growth measured after 48 hrs by agar plate method; format: functional; how it was run: as §1

SMILES: O=P(O)(O)C(CCCc1ccc(-c2ccccc2)cc1)S(=O)(=O)O (stereo not drawn)
- Ki [1]: 6 nM

SMILES: O=P(O)(O)C(CCCc1ccc(-c2ccccc2)cc1)P(=O)(O)O
- Ki [1]: 0.2 nM

SMILES: CC(=O)O[C@H]1C(=O)[C@@]2(C)[C@H]([C@H](OC(=O)c3ccccc3)[C@]3(O)C[C@H](OC(=O)[C@H](O)[C@@H](NC(=O)c4ccccc4)c4ccccc4)C(C)=C1C3(C)C)[C@]1(OC(C)=O)CO[C@@H]1C[C@@H]2O [PACLITAXEL]
- IC50 at 72 h [2]: 62.5 nM

SMILES: Cc1ccc(C(C)C)c(OCc2cn(CCCN3C(=O)C(=O)c4cc(F)ccc43)nn2)c1
- MIC [3]: 62.5 µM (≈ 27.3 µg/mL)
- zone of inhibition at 50 µM [4]: 24.1 mm
- MIC [5]: 7.8 µM (≈ 3.4 µg/mL)
- zone of inhibition at 50 µM [6]: 15.2 mm
- zone of inhibition at 50 µM [7]: 14.7 mm
- zone of inhibition at 50 µM [8]: 16.4 mm
- zone of inhibition at 50 µM [9]: 15.3 mm
- selectivity ratio [10]: 2
- MBC [11]: 15.6 µM (≈ 6.81 µg/mL)
- MBC [12]: 15.6 µM (≈ 6.81 µg/mL)
- zone of inhibition at 50 µM [13]: 15.2 mm
- zone of inhibition at 50 µM [14]: 15.3 mm
- MIC [15]: 7.8 µM (≈ 3.4 µg/mL)
- zone of inhibition at 50 µM [16]: 15.4 mm
- zone of inhibition at 50 µM [17]: 22.2 mm
- zone of inhibition at 50 µM [18]: 20.3 mm
- zone of inhibition at 50 µM [19]: 16 mm
- zone of inhibition at 50 µM [20]: 14.3 mm
- zone of inhibition at 50 µM [21]: 23.2 mm
- MBC [22]: 125 µM (≈ 54.6 µg/mL)
- zone of inhibition at 50 µM [23]: 16.2 mm
- zone of inhibition at 50 µM [24]: 16.2 mm
- MBC [25]: 31.2 µM (≈ 13.6 µg/mL)
- IC50 at 72 h [2]: 31200 nM
- zone of inhibition at 50 µM [26]: 16.2 mm
- MIC [27]: 15.6 µM (≈ 6.81 µg/mL)

SMILES: COc1ccc2c(c1)C(=O)C(=O)N2CCn1cc(COc2cc(C)ccc2C(C)C)nn1
- zone of inhibition at 50 µM [4]: 16.2 mm
- MIC [5]: 62.5 µM (≈ 27.2 µg/mL)
- zone of inhibition at 50 µM [6]: 16.2 mm
- zone of inhibition at 50 µM [7]: 11.4 mm
- zone of inhibition at 50 µM [8]: 15.5 mm
- zone of inhibition at 50 µM [9]: 13.2 mm
- MBC [11]: 125 µM (≈ 54.3 µg/mL)
- zone of inhibition at 50 µM [13]: 15.3 mm
- zone of inhibition at 50 µM [14]: 11.3 mm
- zone of inhibition at 50 µM [16]: 14.6 mm
- zone of inhibition at 50 µM [17]: 15.3 mm
- zone of inhibition at 50 µM [18]: 15.5 mm
- zone of inhibition at 50 µM [19]: 11.5 mm
- zone of inhibition at 50 µM [20]: 14.9 mm
- zone of inhibition at 50 µM [21]: 20.3 mm
- zone of inhibition at 50 µM [23]: 11.1 mm
- zone of inhibition at 50 µM [24]: 11.5 mm
- zone of inhibition at 50 µM [26]: 16.4 mm

SMILES: Cc1ccc(C(C)C)c(OCc2cn(CCN3C(=O)C(=O)c4ccccc43)nn2)c1
- zone of inhibition at 50 µM [4]: 20.2 mm
- MIC [5]: 15.6 µM (≈ 6.31 µg/mL)
- zone of inhibition at 50 µM [6]: 18.6 mm
- zone of inhibition at 50 µM [7]: 13.3 mm
- zone of inhibition at 50 µM [8]: 15.4 mm
- zone of inhibition at 50 µM [9]: 16.5 mm
- selectivity ratio [10]: 4
- MBC [11]: 31.2 µM (≈ 12.6 µg/mL)
- MBC [12]: 125 µM (≈ 50.6 µg/mL)
- zone of inhibition at 50 µM [13]: 18.3 mm
- zone of inhibition at 50 µM [14]: 18.3 mm
- MIC [15]: 62.5 µM (≈ 25.3 µg/mL)
- zone of inhibition at 50 µM [16]: 16.4 mm
- zone of inhibition at 50 µM [17]: 20.2 mm
- zone of inhibition at 50 µM [18]: 18.2 mm
- zone of inhibition at 50 µM [19]: 18.2 mm
- zone of inhibition at 50 µM [20]: 16.5 mm
- zone of inhibition at 50 µM [21]: 22.2 mm
- zone of inhibition at 50 µM [23]: 14.4 mm
- zone of inhibition at 50 µM [24]: 15.2 mm
- MBC [25]: 125 µM (≈ 50.6 µg/mL)
- MIC [28]: 15.6 µM (≈ 6.31 µg/mL)
- IC50 at 72 h [2]: 250000 nM
- MBC [29]: 31.2 µM (≈ 12.6 µg/mL)
- zone of inhibition at 50 µM [26]: 22.7 mm
- MIC [27]: 62.5 µM (≈ 25.3 µg/mL)
